Laboratory results as given in ChEMBL document CHEMBL4052700, “Synthesis and biological evaluation of JL-A7 derivatives as potent ABCB1 inhibitors” (Bioorg Med Chem, 2017).
Counter-ions that a name gives are not always drawn.

Tests used:
Assay type in all cases: cell-based; call rule not given here
[1] = molecular target: T1, ATP-dependent translocase ABCB1 (Homo sapiens, UniProt P08183); experiment: Inhibition of ABCB1 in human K562/A02 cells assessed as potentiation of adriamycin-induced cytotoxicity by measuring reduction in ADR IC50 at 5 uM measured after 48 hrs by MTT assay relative to ADR alone
In short: (§1)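 K562/A02 cells in RPMI 1640 with 10% FBS, 1×10^4/well, grown 24 h. Graded ADM was given with the modulator (0.025–5.0 µM), 48 h at 37 °C, 5% CO2. MTT 4 h, A570. ADM IC50 came from dose–response curves. RF = ADM IC50 without modulator / IC50 with modulator. Triplicates, three independent runs, mean ± SD.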

K562 = experiment: Cytotoxicity against human K562 cells after 48 hrs by MTT assay; details: K562, 48 h
In short: (§2)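 K562 (parental) and K562/A02 (ADM-resistant, ABCB1-overexpressing) cells, 1×10^4/well, grown 24 h. A graded dose of compound in medium was added, then 48 h at 37 °C under 5% CO2. MTT was added for 4 h at 37 °C and absorbance read at 570 nm. IC50 was taken from dose–response curves.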

K562/A02 = experiment: Cytotoxicity against human K562/A02 cells after 48 hrs by MTT assay; details: K562/A02, 48 h; in short: as §2
[2] = molecular target: T1, ATP-dependent translocase ABCB1; experiment: Inhibition of ABCB1 in human K562/A02 cells assessed as potentiation of adriamycin-induced cytotoxicity by measuring reduction in ADR IC50 measured after 48 hrs by MTT assay relative to ADR alone; in short: as §1
[3] = molecular target: T1, ATP-dependent translocase ABCB1; experiment: Inhibition of ABCB1 in human K562/A02 cells assessed as potentiation of adriamycin-induced cytotoxicity by measuring ADR IC50 treated for 48 hrs followed by compound washout measured after 12 hrs by MTT assay relative to ADR alone
In short: (§3)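 Duration of reversal in K562/A02 cells. After modulator exposure, cells were tested without washout or after modulator removal followed by 0, 6, 12 or 24 h in drug-free medium. ADM IC50 was then found by MTT. RF = IC50 without modulator / IC50 with modulator. Two to three experiments, mean ± SD.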

[4] = molecular target: T1, ATP-dependent translocase ABCB1; experiment: Inhibition of ABCB1 in human K562/A02 cells assessed as potentiation of adriamycin-induced cytotoxicity by measuring ADR IC50 treated for 48 hrs followed by compound washout measured immediately by MTT assay relative to ADR alone; in short: as §3
[5] = molecular target: T1, ATP-dependent translocase ABCB1; experiment: Inhibition of ABCB1 in human K562/A02 cells assessed as potentiation of adriamycin-induced cytotoxicity by measuring ADR IC50 treated for 48 hrs followed by compound washout measured after 6 hrs by MTT assay relative to ADR alone; in short: as §3
[6] = molecular target: T1, ATP-dependent translocase ABCB1; experiment: Inhibition of ABCB1 in human K562/A02 cells assessed as potentiation of adriamycin-induced cytotoxicity by measuring ADR IC50 treated for 48 hrs followed by compound washout measured after 24 hrs by MTT assay relative to ADR alone; in short: as §3
[7] = molecular target: T1, ATP-dependent translocase ABCB1; experiment: Inhibition of ABCB1 in human K562/A02 cells assessed as increase in adriamycin accumulation pretreated for 60 mins followed by ADR addition after 90 mins by fluorescence spectrophotometric method; details: 1.5 h
In short: (§4)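 ADM was then added at 20 µM for 90 min. Cells were washed three times with PBS at 4 °C. Retained intracellular ADM mean fluorescence intensity was read by fluorescence spectrophotometer. Three independent experiments, mean ± SD.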

[8] = molecular target: T1, ATP-dependent translocase ABCB1; experiment: Inhibition of ABCB1 in human K562/A02 cells assessed as potentiation of adriamycin-induced cytotoxicity by measuring reduction in ADR IC50 at 0.025 uM measured after 48 hrs by MTT assay relative to ADR alone; in short: as §1
[9] = molecular target: T1, ATP-dependent translocase ABCB1; experiment: Inhibition of ABCB1 in human K562/A02 cells assessed as potentiation of adriamycin-induced cytotoxicity by measuring reduction in ADR IC50 at 0.1 uM measured after 48 hrs by MTT assay relative to ADR alone; in short: as §1
[10] = molecular target: T1, ATP-dependent translocase ABCB1; experiment: Inhibition of ABCB1 in human K562/A02 cells assessed as potentiation of adriamycin-induced cytotoxicity by measuring reduction in ADR IC50 at 5 uM measured after 48 hrs by MTT assay relative to tariquidar
[11] = molecular target: T1, ATP-dependent translocase ABCB1; experiment: Inhibition of ABCB1 in human K562/A02 cells assessed as potentiation of adriamycin-induced cytotoxicity by measuring reduction in ADR IC50 at 1 uM measured after 48 hrs by MTT assay relative to ADR alone; in short: as §1
[12] = molecular target: T1, ATP-dependent translocase ABCB1; experiment: Inhibition of ABCB1 in human K562/A02 cells assessed as potentiation of adriamycin-induced cytotoxicity by measuring reduction in ADR IC50 at 0.5 uM measured after 48 hrs by MTT assay relative to ADR alone; in short: as §1
[13] = molecular target: T1, ATP-dependent translocase ABCB1; experiment: Potency index, ratio of compound effect to verapamil effect for inhibition of ABCB1 in human K562/A02 cells assessed as increase in adriamycin accumulation at 5 uM; in short: as §4
[14] = molecular target: T1, ATP-dependent translocase ABCB1; experiment: Inhibition of ABCB1 in human K562/A02 cells assessed as potentiation of adriamycin-induced cytotoxicity by measuring reduction in ADR IC50 at 5 uM measured after 48 hrs by MTT assay relative to JL-A7
[15] = molecular target: T1, ATP-dependent translocase ABCB1; experiment: Inhibition of ABCB1 in human K562/A02 cells assessed as potentiation of adriamycin-induced cytotoxicity measured after 48 hrs by MTT assay; in short: as §1
[16] = molecular target: T1, ATP-dependent translocase ABCB1; experiment: Inhibition of ABCB1 in human K562/A02 cells assessed as potentiation of adriamycin-induced cytotoxicity by measuring reduction in ADR IC50 at 2.5 uM measured after 48 hrs by MTT assay relative to ADR alone; in short: as §1
[17] = molecular target: T1, ATP-dependent translocase ABCB1; experiment: Inhibition of ABCB1 in human K562/A02 cells assessed as rhodamine123 efflux after 90 mins by flow cytometric analysis (reference value: 0.0231 +/- 0.0058 /s); details: 1.5 h
[18] = molecular target: T1, ATP-dependent translocase ABCB1; experiment: Inhibition of ABCB1 in human K562/A02 cells assessed as potentiation of adriamycin-induced cytotoxicity by measuring reduction in ADR IC50 at 0.05 uM measured after 48 hrs by MTT assay relative to ADR alone; in short: as §1
[19] = molecular target: T1, ATP-dependent translocase ABCB1; experiment: Inhibition of ABCB1 in human K562/A02 cells assessed as increase in adriamycin accumulation at 0.5 to 2.5 uM pretreated for 60 mins followed by ADR addition after 90 mins by fluorescence spectrophotometric method; details: 1.5 h; in short: as §4
[20] = molecular target: T1, ATP-dependent translocase ABCB1; experiment: Inhibition of ABCB1 in human K562/A02 cells assessed as potentiation of adriamycin-induced cytotoxicity by measuring reduction in ADR IC50 at 5 uM measured after 48 hrs by MTT assay relative to verapamil
[21] = molecular target: T1, ATP-dependent translocase ABCB1; experiment: Inhibition of ABCB1 in human K562/A02 cells assessed as increase in doxorubicin accumulation after 90 mins by rhodamine123 staining based flow cytometric analysis; details: 1.5 h
[22] = molecular target: T1, ATP-dependent translocase ABCB1; experiment: Inhibition of ABCB1 in human K562/A02 cells assessed as potentiation of adriamycin-induced cytotoxicity by measuring reduction in ADR IC50 at 0.25 uM measured after 48 hrs by MTT assay relative to ADR alone; in short: as §1

T1 sequence (P08183 whole entry): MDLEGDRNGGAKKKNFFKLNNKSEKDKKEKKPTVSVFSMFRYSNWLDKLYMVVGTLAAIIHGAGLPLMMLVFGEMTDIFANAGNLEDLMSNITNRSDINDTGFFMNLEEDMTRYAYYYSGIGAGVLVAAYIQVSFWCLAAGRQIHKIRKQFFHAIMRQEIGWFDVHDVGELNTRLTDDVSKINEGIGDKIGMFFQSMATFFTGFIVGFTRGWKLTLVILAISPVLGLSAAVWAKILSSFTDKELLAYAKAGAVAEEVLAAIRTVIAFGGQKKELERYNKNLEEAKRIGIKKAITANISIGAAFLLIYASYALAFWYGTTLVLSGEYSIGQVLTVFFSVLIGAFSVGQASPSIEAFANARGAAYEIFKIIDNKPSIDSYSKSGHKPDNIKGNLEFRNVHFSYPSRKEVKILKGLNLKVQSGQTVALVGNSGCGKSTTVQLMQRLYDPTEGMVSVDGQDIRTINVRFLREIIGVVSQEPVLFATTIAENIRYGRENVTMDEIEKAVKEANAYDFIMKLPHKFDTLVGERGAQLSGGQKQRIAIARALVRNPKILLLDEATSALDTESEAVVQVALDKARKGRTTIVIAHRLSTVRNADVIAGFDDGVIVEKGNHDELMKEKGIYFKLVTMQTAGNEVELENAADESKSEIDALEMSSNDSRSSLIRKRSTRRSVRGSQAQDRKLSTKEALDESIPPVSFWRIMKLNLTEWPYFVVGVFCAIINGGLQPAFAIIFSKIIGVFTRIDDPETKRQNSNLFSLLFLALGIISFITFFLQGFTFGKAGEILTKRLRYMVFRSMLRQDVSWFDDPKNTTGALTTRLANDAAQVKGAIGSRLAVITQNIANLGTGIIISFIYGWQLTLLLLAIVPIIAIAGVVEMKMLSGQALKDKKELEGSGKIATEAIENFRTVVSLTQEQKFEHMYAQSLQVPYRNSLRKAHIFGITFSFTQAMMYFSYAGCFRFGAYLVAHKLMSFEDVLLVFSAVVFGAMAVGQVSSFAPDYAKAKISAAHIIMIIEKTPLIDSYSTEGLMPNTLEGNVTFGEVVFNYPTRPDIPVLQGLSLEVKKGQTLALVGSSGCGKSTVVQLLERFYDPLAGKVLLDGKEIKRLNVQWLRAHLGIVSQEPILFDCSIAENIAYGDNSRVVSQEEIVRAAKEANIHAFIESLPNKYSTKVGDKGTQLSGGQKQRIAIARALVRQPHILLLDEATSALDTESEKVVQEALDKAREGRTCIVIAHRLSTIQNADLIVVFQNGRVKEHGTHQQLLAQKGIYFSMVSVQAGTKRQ

COc1cc2c(cc1OC)CN(CCn1cc(COc3ccccc3NC(=O)c3ccc(C(C)(C)C)cc3)nn1)CC2
fold change (FC) [1]: 28.2 | IC50 (K562): > 100 µM | IC50 (K562/A02): > 100 µM

COc1cc2c(cc1OC)CN(CCc1ccc(NC(=O)c3cc(OC)c(OC)cc3NC(=O)c3cnc4ccccc4c3)cc1)CC2
fold change (FC) [1]: 49.1 | IC50 (K562): 31.6 µM | fold change (FC) [2]: 31.98 | fold change (FC) [3]: 6.1 | fold change (FC) [4]: 16.86 | IC50 (K562/A02): 27.2 µM | fold change (FC) [5]: 10.37 | fold change (FC) [6]: 3.55

COc1cc2c(cc1OC)CN(CCn1cc(COc3ccccc3C(=O)Nc3cccc([N+](=O)[O-])c3)nn1)CC2
fold change (FC) [1]: 3.5 | IC50 (K562): > 100 µM | IC50 (K562/A02): > 100 µM

CCCCc1ccc(NC(=O)c2ccccc2OCc2cn(CCN3CCc4cc(OC)c(OC)cc4C3)nn2)cc1
fold change (FC) [1]: 15.5 | IC50 (K562): > 100 µM | IC50 (K562/A02): > 100 µM

COc1ccc(NC(=O)c2ccccc2OCc2cn(CCN3CCc4cc(OC)c(OC)cc4C3)nn2)cc1OC
fold change (FC) [1]: 12.4 | IC50 (K562): > 100 µM | IC50 (K562/A02): > 100 µM

COc1cccc(NC(=O)c2ccccc2OCc2cn(CCN3CCc4cc(OC)c(OC)cc4C3)nn2)c1
fold change (FC) [1]: 5.6 to 11.1 | IC50 (K562): > 100 µM | IC50 (K562/A02): > 100 µM

COc1cc2c(cc1OC)CN(CCn1cc(COc3ccccc3C(=O)Nc3cccc(Cl)c3)nn1)CC2
fold change (FC) [1]: 4.3 | IC50 (K562): 87.4 µM | IC50 (K562/A02): > 100 µM

COc1cc2c(cc1OC)CN(CCn1cc(COc3ccccc3C(=O)Nc3ccc(C)cc3)nn1)CC2
fold change (FC) [1]: 12.6 | IC50 (K562): > 100 µM | IC50 (K562/A02): > 100 µM

COc1cc2c(cc1OC)CN(CCn1cc(COc3ccccc3C(=O)Nc3cccc(C)c3)nn1)CC2
fold change (FC) [1]: 8 | IC50 (K562): > 100 µM | IC50 (K562/A02): > 100 µM

COc1cc2c(cc1OC)CN(CCn1cc(COc3ccccc3C(=O)Nc3ccc(OC(F)(F)F)cc3)nn1)CC2
fold change (FC) [1]: 21.4 | IC50 (K562): > 100 µM | IC50 (K562/A02): > 100 µM

COc1cc2c(cc1OC)CN(CCn1cc(COc3ccccc3C(=O)Nc3ccccc3[N+](=O)[O-])nn1)CC2
fold change (FC) [1]: 3.6 | IC50 (K562): > 100 µM | IC50 (K562/A02): > 100 µM

COc1cc2c(cc1OC)CN(CCn1cc(COc3ccccc3C(=O)Nc3ccccc3)nn1)CC2
fold change (FC) [1]: 3.8 | IC50 (K562): > 100 µM | IC50 (K562/A02): > 100 µM

COc1cc2c(cc1OC)CN(CCn1cc(COc3ccccc3C(=O)Nc3ccc([N+](=O)[O-])cc3)nn1)CC2
fold change (FC) [1]: 4.6 | IC50 (K562): > 100 µM | IC50 (K562/A02): > 100 µM

COc1cc2c(cc1OC)CN(CCn1cc(COc3ccccc3C(=O)Nc3ccc(Cl)cc3)nn1)CC2
fold change (FC) [1]: 14 | IC50 (K562): > 100 µM | IC50 (K562/A02): > 100 µM

COc1cc2c(cc1OC)CN(CCn1cc(COc3ccccc3C(=O)Nc3ccc(C(C)(C)C)cc3)nn1)CC2
fold change (FC) [1]: 33.5 | inhibition (INH) [7]: Dose-dependent effect | fold change (FC) [8]: 1.4 | fold change (FC) [9]: 1.6 | fold change (FC) [10]: <= 31.4 | fold change (FC) [11]: 7.5 | fold change (FC) [12]: 3.9 | Ratio [13]: 1.4 | fold change (FC) [14]: <= 31.4 | IC50 (K562): > 100 µM | inhibition (INH) [15]: Dose-dependent effect | fold change (FC) [16]: 13.5 | K [17]: 0.0067 s⁻¹ | fold change (FC) [2]: 40.34 | fold change (FC) [3]: 4.93 | fold change (FC) [4]: 11.83 | fold change (FC) [18]: 1.4 | inhibition (INH) [19]: Active | IC50 (K562/A02): > 100 µM | fold change (FC) [20]: <= 31.4 | fold change (FC) [5]: 8.16 | inhibition (INH) [21]: Dose-dependent effect | fold change (FC) [22]: 2.4 | fold change (FC) [6]: 2.96

COc1cc2c(cc1OC)CN(CCn1cc(COc3ccccc3C(=O)Nc3ccccc3C)nn1)CC2
fold change (FC) [1]: 4.4 | IC50 (K562): > 100 µM | IC50 (K562/A02): > 100 µM

COc1ccc(NC(=O)c2ccccc2OCc2cn(CCN3CCc4cc(OC)c(OC)cc4C3)nn2)cc1
fold change (FC) [1]: 11.6 | IC50 (K562): 79.2 µM | IC50 (K562/A02): > 100 µM

COc1cc2c(cc1OC)CN(CCn1cc(COc3ccccc3C(=O)Nc3cc(OC)c(OC)c(OC)c3)nn1)CC2
fold change (FC) [1]: 3 | IC50 (K562): > 100 µM | IC50 (K562/A02): > 100 µM

COc1cc2c(cc1OC)CN(CCn1cc(COc3ccccc3C(=O)Nc3ccc(F)cc3)nn1)CC2
fold change (FC) [1]: 11.7 | IC50 (K562): > 100 µM | IC50 (K562/A02): > 100 µM

COc1ccc(CCN(C)CCCC(C#N)(c2ccc(OC)c(OC)c2)C(C)C)cc1OC (stereo not drawn)
inhibition (INH) [19]: Active | inhibition (INH) [21]: Dose-dependent effect

COc1cccc2c1C(=O)c1c(O)c3c(c(O)c1C2=O)C[C@@](O)(C(=O)CO)C[C@@H]3O[C@H]1C[C@H](N)[C@H](O)[C@H](C)O1 [DOXORUBICIN HYDROCHLORIDE]
fold change (FC) [1]: 1 | IC50 (K562): 4.29 µM | IC50 (K562/A02): 96.9 µM
